Measured values: ChEMBL document CHEMBL1926627, “Synthesis and evaluation of novel modified γ-lactam prostanoids as EP4 subtype-selective agonists” (Bioorg Med Chem, 2012)

Assays:
[1] = target: T1, Prostaglandin E2 receptor EP1 subtype (Mus musculus, UniProt P35375); experiment: Displacement of [3H]-PGE2 from mouse EP1 receptor expressed in CHO cells after 20 mins by liquid scintillation counter; type: cell-based
T1 sequence (P35375 whole entry): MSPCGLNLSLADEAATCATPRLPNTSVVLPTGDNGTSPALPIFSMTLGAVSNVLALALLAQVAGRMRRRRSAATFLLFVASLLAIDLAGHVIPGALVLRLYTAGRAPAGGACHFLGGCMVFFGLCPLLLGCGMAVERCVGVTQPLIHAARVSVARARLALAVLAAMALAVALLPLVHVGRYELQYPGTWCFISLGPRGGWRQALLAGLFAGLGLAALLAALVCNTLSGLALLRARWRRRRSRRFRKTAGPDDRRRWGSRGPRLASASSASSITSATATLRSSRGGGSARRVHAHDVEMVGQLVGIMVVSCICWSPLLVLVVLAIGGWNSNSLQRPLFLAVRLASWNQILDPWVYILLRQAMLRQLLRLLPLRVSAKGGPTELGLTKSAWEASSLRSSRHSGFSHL
In short: (§1)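 Membranes from CHO cells stably expressing mouse EP1–4, incubated with 2.5 nM [³H]PGE₂ and test compound at various concentrations in 10 mM KH₂PO₄–KOH, 1 mM EDTA, 10 mM MgCl₂, 0.1 mM NaCl, pH 6.0. Incubated 25 °C, 60 min (EP1: 20 min). Filtration on GF/B, ice-cold buffer wash, scintillation counting. Nonspecific binding with excess unlabeled PGE₂. IC50 from regression curve; Ki = IC50/(1+[L]/Kd).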

[2] = target: Prostaglandin E2 receptor EP2 subtype (Mus musculus, UniProt Q62053); experiment: Displacement of [3H]-PGE2 from mouse EP2 receptor expressed in CHO cells after 60 mins by liquid scintillation counter; type: cell-based; in short: as §1
Chain of Prostaglandin E2 receptor EP2 subtype (Q62053 whole entry): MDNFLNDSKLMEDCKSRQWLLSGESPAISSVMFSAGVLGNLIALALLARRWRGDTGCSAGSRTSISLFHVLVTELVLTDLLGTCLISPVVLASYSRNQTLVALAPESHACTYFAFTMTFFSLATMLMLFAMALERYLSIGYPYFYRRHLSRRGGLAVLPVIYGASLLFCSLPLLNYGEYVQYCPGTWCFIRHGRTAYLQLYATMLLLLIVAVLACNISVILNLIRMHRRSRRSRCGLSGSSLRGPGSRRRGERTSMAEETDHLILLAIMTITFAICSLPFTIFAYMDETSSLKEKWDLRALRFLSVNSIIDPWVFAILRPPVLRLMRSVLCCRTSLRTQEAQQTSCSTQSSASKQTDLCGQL

[3] = target: Prostaglandin E2 receptor EP4 subtype (Mus musculus, UniProt P32240); experiment: Displacement of [3H]-PGE2 from mouse EP4 receptor expressed in CHO cells after 60 mins by liquid scintillation counter; type: cell-based; in short: as §1
Chain of Prostaglandin E2 receptor EP4 subtype (Mus musculus, UniProt P32240) (P32240 whole entry): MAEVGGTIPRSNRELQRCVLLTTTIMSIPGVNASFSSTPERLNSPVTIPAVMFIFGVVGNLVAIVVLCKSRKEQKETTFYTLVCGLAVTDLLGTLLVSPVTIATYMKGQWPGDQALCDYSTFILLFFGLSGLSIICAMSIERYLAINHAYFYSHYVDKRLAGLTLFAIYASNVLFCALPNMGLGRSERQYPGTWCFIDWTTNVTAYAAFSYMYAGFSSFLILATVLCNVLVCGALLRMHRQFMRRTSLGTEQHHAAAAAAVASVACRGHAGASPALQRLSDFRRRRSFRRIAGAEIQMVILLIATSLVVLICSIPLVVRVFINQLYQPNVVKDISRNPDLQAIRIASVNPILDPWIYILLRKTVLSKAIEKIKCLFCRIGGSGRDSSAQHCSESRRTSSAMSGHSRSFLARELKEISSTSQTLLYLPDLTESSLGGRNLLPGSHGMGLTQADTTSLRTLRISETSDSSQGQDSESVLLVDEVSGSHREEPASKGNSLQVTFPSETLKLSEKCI

[4] = target: Prostaglandin E2 receptor EP4 subtype (Rattus norvegicus, UniProt P43114); experiment: Agonist activity at rat EP4 receptor expressed in CHO cells assessed as cAMP production after 10 mins by radioimmunoassay; type: functional, cell-based
Chain of Prostaglandin E2 receptor EP4 subtype (Rattus norvegicus, UniProt P43114) (P43114 whole entry): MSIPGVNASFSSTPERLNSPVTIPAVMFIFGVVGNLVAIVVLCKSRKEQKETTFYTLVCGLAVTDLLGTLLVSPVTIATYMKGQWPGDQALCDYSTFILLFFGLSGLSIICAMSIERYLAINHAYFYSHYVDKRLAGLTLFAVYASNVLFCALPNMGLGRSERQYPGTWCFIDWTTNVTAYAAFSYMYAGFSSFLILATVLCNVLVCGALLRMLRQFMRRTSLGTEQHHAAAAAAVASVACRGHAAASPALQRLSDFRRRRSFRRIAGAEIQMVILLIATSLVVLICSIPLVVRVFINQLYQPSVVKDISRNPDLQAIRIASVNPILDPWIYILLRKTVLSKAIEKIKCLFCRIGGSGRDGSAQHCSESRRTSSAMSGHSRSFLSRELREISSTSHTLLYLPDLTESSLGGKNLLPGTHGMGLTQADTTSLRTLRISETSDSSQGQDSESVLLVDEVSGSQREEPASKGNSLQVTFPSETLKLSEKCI
In short: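 CHO cells expressing rat EP4 seeded at 1×10^5 cells/well and grown 2 days. Washed with MEM, then 10 min at 37 °C in MEM with 2 µM diclofenac. Preincubated 10 min at 37 °C in assay medium with 1% BSA. Test compound added, 10 min at 37 °C. Stopped with ice-cold 10% trichloroacetic acid. cAMP measured by radioimmunoassay.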

[5] = target: T2, Prostaglandin E2 receptor EP3 subtype (Mus musculus, UniProt P30557); experiment: Displacement of [3H]-PGE2 from mouse EP3 receptor expressed in CHO cells after 60 mins by liquid scintillation counter; type: cell-based; in short: as §1
T2 sequence (P30557 whole entry): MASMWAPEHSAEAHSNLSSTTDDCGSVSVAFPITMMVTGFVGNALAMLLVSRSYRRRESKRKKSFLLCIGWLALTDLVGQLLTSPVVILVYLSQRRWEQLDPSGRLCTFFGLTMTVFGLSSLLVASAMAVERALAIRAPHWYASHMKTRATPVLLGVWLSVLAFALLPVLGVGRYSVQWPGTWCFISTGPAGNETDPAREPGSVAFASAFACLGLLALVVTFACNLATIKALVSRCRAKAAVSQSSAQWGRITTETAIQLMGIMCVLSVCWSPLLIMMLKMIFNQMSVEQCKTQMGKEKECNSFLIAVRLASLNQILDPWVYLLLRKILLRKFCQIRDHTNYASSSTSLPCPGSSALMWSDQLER

[6] = Total clearance rat at 0.1 mg/kg, iv and 1 mg/kg, po; type: ADME, organism-based; settings: in vivo
In short: (§2)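 Rat pharmacokinetics measured after 1 mg/kg po and 0.1 mg/kg iv dosing.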

[7] = Oral bioavailability in rat at 1 mg/kg; type: ADME, organism-based; settings: in vivo
[8] = Cmax in rat at 0.1 mg/kg, iv and 1 mg/kg, po; type: ADME, organism-based; settings: in vivo; in short: as §2
[9] = AUC in rat at 0.1 mg/kg, iv and 1 mg/kg, po; type: ADME, organism-based; settings: plasma; in short: as §2
[10] = Volume of distribution at steady state in rat at 0.1 mg/kg, iv and 1 mg/kg, po; type: ADME, organism-based; settings: in vivo, read-out: Vdss; in short: as §2
[11] = test system: Rattus norvegicus; experiment: Inhibition of LPS induced TNF-alpha production in po dosed Sprague-Dawley rat administered 30 mins before LPS challenge measured after 90 mins by ELISA; type: functional
In short: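 Seven-week-old Sprague–Dawley rats dosed orally with compound in sterile saline containing 20% HP-β-CD. LPS (1 mg/mL in sterile saline) given iv at 10 µg/2 mL/kg 30 min later. Blood drawn by aortic puncture into heparinized syringes 90 min after LPS. Plasma taken after centrifugation at 4 °C and frozen. Result given as ED50.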

Row | Structure (SMILES) | Ki [1] [nM] | Ki [2] [nM] | Ki [3] [nM] | EC50 [4] [nM] | Ki [5] [nM] | clearance [6] [mL/min/kg] | bioavailability [7] [%] | Cmax [8] [ng/mL] | AUC [9] [ng·h/mL] | Vd [10] [L/kg] | ED50 [11] [mg/kg]
1 | COCc1cccc(C[C@H](O)/C=C/[C@H]2CCC(=O)N2CCSCCCC(=O)O)c1 | > 10000 | 8500 | 8 | 1.3 | > 10000 | – | – | – | – | – | –
2 | COCc1cccc(C[C@H](O)/C=C/[C@H]2CCC(=O)[C@@H]2CCSCCCC(=O)O)c1 | > 10000 | 470 | 2.4 | 1.1 | 190 | – | – | – | – | – | –
3 | O=C(O)CCCSCCN1C(=O)OC[C@@H]1/C=C/[C@@H](O)Cc1ccccc1 | > 10000 | > 10000 | 4.2 | 36 | 6400 | – | – | – | – | – | –
4 | CCc1cccc(C[C@H](O)/C=C/[C@H]2COC(=O)N2CCSCCCC(=O)O)c1 | 2400 | > 10000 | 7.9 | 18 | 2700 | – | – | – | – | – | –
5 | CCCc1cccc(C[C@H](O)/C=C/[C@H]2COC(=O)N2CCSCCCC(=O)O)c1 | > 10000 | > 10000 | 2.4 | 93 | 1900 | – | – | – | – | – | –
6 | O=C(O)CCCSCCN1C(=O)OC[C@@H]1/C=C/[C@@H](O)Cc1cccc(C(F)(F)F)c1 | > 10000 | > 10000 | 2 | 12 | 1600 | 67 | 6.7 | 3.8 | 16.7 | 0.631 | 3
7 | O=C(O)CCCSCCN1C(=O)OC[C@@H]1/C=C/[C@@H](O)Cc1cccc(F)c1 | 1200 | > 10000 | 20 | 35 | 4000 | – | – | – | – | – | –
8 | O=C(O)CCCSCCN1C(=O)OC[C@@H]1/C=C/[C@@H](O)Cc1cccc(Cl)c1 | > 10000 | > 10000 | 1.5 | 23 | 630 | – | – | – | – | – | –
9 | O=C(O)CCCSCCN1C(=O)OC[C@@H]1/C=C/[C@@H](O)Cc1cccc(-c2ccccc2)c1 | > 10000 | > 10000 | 28 | 450 | > 10000 | – | – | – | – | – | –
10 | O=C(O)CCCSCCN1C(=O)OC[C@@H]1/C=C/[C@@H](O)Cc1cccc(OC(F)(F)F)c1 | > 10000 | > 10000 | 29 | 160 | 1700 | – | – | – | – | – | –
11 | COCc1cccc(C[C@H](O)/C=C/[C@H]2COC(=O)N2CCSCCCC(=O)O)c1 | > 10000 | > 10000 | 7.2 | 24 | > 10000 | – | – | – | – | – | –
12 | O=C(O)CCCSCCN1C(=O)SC[C@@H]1/C=C/[C@@H](O)Cc1ccccc1 | > 10000 | > 10000 | 0.65 | 4.8 | 39 | 56 | 3.5 | 2.7 | 4 | 0.792 | 1
13 | CCCc1cccc(C[C@H](O)/C=C/[C@H]2CSC(=O)N2CCSCCCC(=O)O)c1 | > 10000 | > 10000 | 0.98 | 6.1 | 1200 | 52 | 6.3 | 11.4 | 17.7 | 1.28 | 1
14 | O=C(O)CCCSCCN1C(=O)SC[C@@H]1/C=C/[C@@H](O)Cc1cccc(C(F)(F)F)c1 | > 10000 | > 10000 | 0.97 | 4.3 | 280 | 51 | 5.5 | 5.3 | 14.6 | 0.512 | 1
15 | O=C(O)CCCSCCN1C(=O)SC[C@@H]1/C=C/[C@@H](O)Cc1cccc(F)c1 | > 10000 | > 10000 | 1.5 | 5.7 | 1800 | – | – | – | – | – | –
16 | COCc1cccc(C[C@H](O)/C=C/[C@H]2CSC(=O)N2CCSCCCC(=O)O)c1 | > 10000 | > 10000 | 1.2 | 2.4 | > 10000 | 47 | 2 | 2.6 | 6.1 | 0.325 | 1
17 | O=C(O)CCCCCCN1C(=S)CC[C@@H]1/C=C/[C@@H](O)Cc1ccccc1 | > 10000 | > 10000 | 1.5 | 29 | 2300 | – | – | – | – | – | –
18 | CCc1cccc(C[C@H](O)/C=C/[C@H]2CCC(=S)N2CCCCCCC(=O)O)c1 | > 10000 | 1100 | 0.83 | 9.4 | 2300 | – | – | – | – | – | –
19 | CCCc1cccc(C[C@H](O)/C=C/[C@H]2CCC(=S)N2CCCCCCC(=O)O)c1 | > 10000 | 6800 | 0.4 | 27 | 2000 | – | – | – | – | – | –
20 | O=C(O)CCCCCCN1C(=S)CC[C@@H]1/C=C/[C@@H](O)Cc1cccc(C(F)(F)F)c1 | > 10000 | > 10000 | 0.38 | 10 | 450 | – | – | – | – | – | –
21 | O=C(O)CCCCCCN1C(=S)CC[C@@H]1/C=C/[C@@H](O)Cc1cccc(F)c1 | > 10000 | > 10000 | 0.69 | 26 | 1700 | – | – | – | – | – | –
22 | COCc1cccc(C[C@H](O)/C=C/[C@H]2[C@H](O)CC(=O)[C@@H]2CCSCCCC(=O)O)c1 | > 10000 | – | – | 1.4 | – | – | – | – | – | – | –
